# Data published in PMC3051377 (British Journal of Pharmacology, 2011).
# Legend:
# [1] = molecular target: T1, Gq/11 G-proteins (Homo sapiens, UniProt P08172); test: [35S]GTPγS binding to Gq/11 G-proteins; type: biochemical, Chinese hamster; conditions: Gq/11
# T1 sequence (P08172 1-466): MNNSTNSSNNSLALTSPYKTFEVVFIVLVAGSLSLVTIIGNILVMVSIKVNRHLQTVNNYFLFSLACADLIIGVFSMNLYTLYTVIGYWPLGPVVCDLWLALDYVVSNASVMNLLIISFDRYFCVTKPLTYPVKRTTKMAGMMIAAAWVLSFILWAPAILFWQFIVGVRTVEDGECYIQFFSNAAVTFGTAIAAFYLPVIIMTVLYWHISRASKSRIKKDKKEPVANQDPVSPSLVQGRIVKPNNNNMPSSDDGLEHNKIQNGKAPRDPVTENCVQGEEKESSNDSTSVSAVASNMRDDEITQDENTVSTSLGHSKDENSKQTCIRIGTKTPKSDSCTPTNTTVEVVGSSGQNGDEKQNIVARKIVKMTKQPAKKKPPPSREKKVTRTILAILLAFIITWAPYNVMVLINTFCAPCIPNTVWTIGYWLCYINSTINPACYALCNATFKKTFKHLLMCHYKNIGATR
# [2] = system: Gs/olf G-proteins; test: Kinetics of 500 nM [3H]GDP binding to Gs/olf G-proteins; design: species or system Chinese hamster
# [3] = molecular target: T2, Gs/olf G-proteins (Homo sapiens, UniProt P08172); test: biochemical; type: binding, Chinese hamster; conditions: Gs/olf; for pα: cooperativity between agonist and [3H]GDP binding
# T2 sequence (P08172 1-466): T1 sequence (P08172 1-466)
# [4] = system: G-proteins in GDP-less membranes of CHO-M2 cells; test: Kinetics of [35S]GTPγS binding to GDP-less membranes; design: species or system Chinese hamster; conditions: for Beq of [35S]GTPγS: GDP-less membranes
# How it was run: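 GDP-less CHO-M2 membranes, 30°C. Association of 1 nM [³⁵S]GTPγS was measured after 20 min pre-incubation with buffer or 100 µM agonist, ±50 µM GDP. For dissociation, membranes were preloaded 90 min with 1 nM [³⁵S]GTPγS ±50 µM GDP, then chased with 1 µM GTPγS alone or with agonist. Filtration on glass-fibre filters, scintillation counting. Three experiments in quadruplicate; exponential association/dissociation fits.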
# [5] = system: wild-type (non-transfected) CHO cells; test: [35S]GTPγS binding at wild-type; type: biochemical, Chinese hamster
# How it was run: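 Membranes were incubated 60 min with 50 µM GDP and agonist. They were then incubated with 500 pM [³⁵S]GTPγS for 20 min at 30°C in 100 mM NaCl, 20 mM Na-HEPES, 10 mM MgCl₂ (pH 7.4) with 1 mM DTT, about 10 µg protein per sample. Non-specific binding was taken with 1 µM GTPγS. Read-out was filtration and scintillation counting.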
# [6] = system: G-proteins in GDP-less membranes of CHO-M2 cells; test: Kinetics of [3H]GDP binding to GDP-less membranes; design: species or system Chinese hamster
# How it was run: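 GDP-less CHO-M2 membranes, 30°C. Association of 500 nM [³H]GDP was measured after 20 min pre-incubation with buffer, 10 or 100 µM agonist, or 0.1 µM antagonist. For dissociation, membranes were prelabelled with 500 nM [³H]GDP for 180 min, then chased with 50 µM GDP alone or with ligand. Slow and fast rate constants came from biphasic fits.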
# [7] = molecular target: T3, Gi/o G-proteins (Homo sapiens, UniProt P08172); test: biochemical; type: biochemical, Chinese hamster; conditions: Gi/o
# T3 sequence (P08172 1-466): T1 sequence (P08172 1-466)
# [8] = molecular target: T3, Gi/o G-proteins; test: biochemical; type: binding, Chinese hamster; conditions: Gi/o; for pα: cooperativity between agonist and [3H]GDP binding
# [9] = molecular target: T4, M2 receptor-G-protein complex (Homo sapiens, UniProt P08172); type: binding; conditions: for factor of cooperativity α between binding of [3H]GDP and agonist (pα): GDP-less membranes, n=3
# T4 sequence (P08172 1-466): T1 sequence (P08172 1-466)
# [10] = system: Gi/o G-proteins; test: Kinetics of 500 nM [3H]GDP binding to Gi/o G-proteins; design: species or system Chinese hamster
# [11] = molecular target: T5, human M2 muscarinic receptor (Homo sapiens, UniProt P08172); test: Agonist-stimulated [35S]GTPγS binding to membranes from M2 CHO cells; type: biochemical; conditions: for nH: Hill coefficient, Eqn 2
# T5 sequence (P08172 1-466): T1 sequence (P08172 1-466)
# [12] = molecular target: T1, Gq/11 G-proteins; type: binding, Chinese hamster; conditions: Gq/11; for pα: cooperativity between agonist and [3H]GDP binding
# [13] = molecular target: T2, Gs/olf G-proteins; test: biochemical; type: biochemical, Chinese hamster; conditions: Gs/olf
# [14] = molecular target: T4, M2 receptor-G-protein complex; type: binding; conditions: Eqn 8, GDP-less membranes, 1 nM [3H]NMS
# [15] = molecular target: T5, human M2 muscarinic receptor; test: Competition of agonists with 1 nM [3H]NMS binding; conditions: for pKi: monophasic
# [16] = 100 µM carbachol, presence of 50 µM GDP
# [17] = NMS (100 nM), presence of 50 µM GDP
# [18] = equilibrium dissociation constant of agonist, Eqn 7
structure (smiles),measurement,setting,value
C[N+](C)(C)CCOC(N)=O [Carbachol],EMAX,[1],1.61 ± 0.02 fold increase over basal binding
same,Beq of [3H]GDP,[2]; 10 µM carbachol,0.43 ± 0.02 fmol·µg^−1 protein
same,decrease of [3H]GDP equilibrium binding,[2]; 10 µM carbachol,1.9 fold
same,Beq of [3H]GDP,[2]; 100 µM carbachol,0.10 ± 0.01 fmol·µg^−1 protein
same,decrease of [3H]GDP equilibrium binding,[2]; 100 µM carbachol,8.1 fold
same,effect on [3H]GDP binding association rate,[2]; 10 and 100 µM carbachol,no effect
same,pα,[3],−1.2 ± 0.1
same,effect on kinetics of [35S]GTPγS binding,"[4]; 100 µM carbachol, absence of GDP",did not change
same,effect on rate of dissociation of [35S]GTPγS,[4]; [16],no effect
same,increase of equilibrium binding of [35S]GTPγS,[4]; [16],fourfold
same,Beq of [35S]GTPγS,[4]; 50 µM GDP +100 µM carbachol,4.85 ± 0.19 ^*a fmol·µg^−1protein
same,Beq of [35S]GTPγS,"[4]; no GDP, +100 µM carbachol",5.70 ± 0.25 fmol·µg^−1protein
same,effect on [35S]GTPγS binding,[5],no effect
same,"slowing of [3H]GDP association, faster fraction",[6]; 10 µM carbachol,twofold
same,EMAX,[7],2.89 ± 0.06 fold increase over basal binding
same,pα,[8],−2.3 ± 0.2
same,factor of cooperativity α between binding of [3H]GDP and agonist (pα),[9]; 10 µM [3H]GDP,−2.3 ± 0.2
same,Beq1 of [3H]GDP,[10]; 10 µM carbachol,1.7 ± 0.2 fmol·µg^−1 protein
same,decrease of [3H]GDP equilibrium binding,[10]; 10 µM carbachol,1.8 fold
same,f2 of [3H]GDP dissociation,[10]; 10 µM carbachol,38 ± 4%
same,Beq1 of [3H]GDP,[10]; 100 µM carbachol,0.35 ± 0.03 fmol·µg^−1 protein
same,decrease of [3H]GDP equilibrium binding,[10]; 100 µM carbachol,ninefold
same,f2 of [3H]GDP dissociation,[10]; 100 µM carbachol,36 ± 5%
same,slowing of association of [3H]GDP in comparison to fast sites,[10]; 100 µM carbachol,12 fold
same,maximal increase of [35S]GTPγS binding (Emax),[11],threefold
same,nH,[11],0.81 ± 0.05
same,pα,[12],−0.85 ± 0.09
same,EMAX,[13],1.82 ± 0.05 fold increase over basal binding
same,reduction of agonist affinity by GDP (factor of cooperativity β),[14],200 fold
"C[N+]1(C)[C@@H]2C[C@@H](OC(=O)[C@H](CO)c3ccccc3)C[C@H]1[C@@H]1O[C@@H]12 [NMS, N-methylscopolamine]",Beq of [35S]GTPγS,[4]; 50 µM GDP +100 nM NMS,1.20 ± 0.11 fmol·µg^−1protein
same,effect on dissociation kinetics of [35S]GTPγS,[4]; [17],did not change
same,slowing of association of [35S]GTPγS,[4]; [17],25%
same,effect on GDP dissociation,[6]; 100 nM NMS (Figure 4 right),only slightly slows down
same,effect on [3H]GDP binding,"[9]; 10 µM [3H]GDP, increasing ligand concentration",did not affect
same,cooperativity between NMS and GDP,[9]; Figures 6 and 7,neutral
same,behaviour in [35S]GTPγS binding,[11]; Figures 1 and 8,inverse agonist
C[N+](C)(C)Cc1ccco1 [Furmethide],EMAX,[1],1.20 ± 0.01 fold increase over basal binding
same,pEC50,[1],4.72 ± 0.06
same,pα,[3],−1.0 ± 0.1
same,pKA,[3]; [18],7.10 ± 0.05
same,pKi,[15]; +1 µM GTPγS,4.76 ± 0.05
same,pKi,[15]; +50 µM GDP,4.77 ± 0.05
same,pKi high,[15]; Control (crude membranes),7.12 ± 0.09
same,pKi low,[15]; Control (crude membranes),4.78 ± 0.08
same,flow[%],"[15]; Control (crude membranes), fraction of receptors in low-affinity state",50 ± 9%
same,flow[%],[15]; GDP-less membranes,9.6 ± 3.8 %
same,pKi high,[15]; GDP-less membranes,7.77 ± 0.08
same,pKi low,[15]; GDP-less membranes,4.87 ± 0.09
same,EMAX,[7],2.95 ± 0.09 fold increase over basal binding
same,pEC50,[7],5.34 ± 0.10
same,pα,[8],−2.4 ± 0.2
same,pKA,[8]; [18],7.13 ± 0.05
same,factor of cooperativity α between binding of [3H]GDP and agonist (pα),[9]; 10 µM [3H]GDP,−2.4 ± 0.3
same,maximal increase of [35S]GTPγS binding (Emax),[11],3.1 fold increase
same,EMAX [fold over basal],"[11]; 500 pM [35S]GTPγS, 50 µM GDP",3.12 ± 0.08 fold over basal
same,nH,[11],0.82 ± 0.05
same,EC50,"[11]; read-out: half-effective concentrations (EC50), stimulation of [35S]GTPγS binding",7 µM
same,pα,[12],−0.32 ± 0.05
same,pKA,[12]; [18],7.17 ± 0.06
same,EMAX,[13],1.70 ± 0.02 fold increase over basal binding
same,pEC50,[13],4.76 ± 0.03
same,reduction of agonist affinity by GDP (factor of cooperativity β),[14],250 fold
